Measured values of several laboratories.
Target: Protein kinase C iota type (PRKCI, Homo sapiens, UniProt P41743)
One construct used (P41743 1-596): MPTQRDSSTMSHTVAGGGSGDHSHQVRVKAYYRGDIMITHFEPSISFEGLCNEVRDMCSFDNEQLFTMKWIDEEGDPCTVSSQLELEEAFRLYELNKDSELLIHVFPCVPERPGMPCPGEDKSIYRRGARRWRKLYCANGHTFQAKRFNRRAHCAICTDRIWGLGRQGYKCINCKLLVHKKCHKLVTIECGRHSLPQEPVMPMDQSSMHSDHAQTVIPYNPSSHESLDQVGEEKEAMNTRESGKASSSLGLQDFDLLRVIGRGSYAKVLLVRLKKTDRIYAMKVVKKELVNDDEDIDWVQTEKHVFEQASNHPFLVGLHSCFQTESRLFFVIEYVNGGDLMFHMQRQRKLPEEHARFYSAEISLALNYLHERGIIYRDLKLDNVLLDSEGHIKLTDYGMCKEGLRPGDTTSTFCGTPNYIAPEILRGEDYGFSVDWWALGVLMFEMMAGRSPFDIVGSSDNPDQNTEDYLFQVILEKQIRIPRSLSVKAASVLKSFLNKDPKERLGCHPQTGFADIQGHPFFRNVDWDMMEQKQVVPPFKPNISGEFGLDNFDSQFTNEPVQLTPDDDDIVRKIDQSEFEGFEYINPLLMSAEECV

CCN(CC)c1ccc(C2=NNC(=O)CC2C)cc1[N+](=O)[O-] (stereo not drawn) has a remaining activity of 108% (enzyme activity, inhibitor; 10 µM).
With COc1cccc(CNC(=O)c2nc3scc(COCc4ccc(C(=O)O)cc4)c3c(=O)[nH]2)c1 the remaining binding was 100% (cell-free assay, competition with immobilised ligand; 1 µM).
The inhibition of CCCCNc1ncc2c(-c3ccc(F)cc3)nn(C[C@H]3CC[C@H](N)CC3)c2n1 is reported as -5.8% (target engagement in cells, inhibitor, chemoproteomics; 20 mM).
CCC(=O)N[C@@H]1CC[C@H](C(=O)N(C)c2ccc(-c3nc4ccccc4o3)cc2)C1 has a remaining binding of 84% (cell-free assay, competition with immobilised ligand; 1 µM).
For O=C(Nc1cnn(-c2csc(C(=O)NC3COC3)c2)c1)Nc1c(F)cccc1Cl, the remaining activity was 87.4% (enzyme activity, inhibitor; 5 µM).
Nc1ncnc2occ(-c3ccc(NC(=O)Nc4cc(C(F)(F)F)ccc4F)cc3)c12 has a remaining signal of 6.8% (cell-free assay; 20 µM).
The remaining binding of C[C@@H]1CN(c2cc(-c3nn(C)c4ccc(OC5(C)CC5)cc34)ncn2)C[C@H](C)O1 is reported as 100% (cell-free assay, competition with immobilised ligand; 1 µM).
For Cc1sc(C(=O)NC2COC2)cc1-n1cc(NC(=O)Nc2c(F)cccc2Cl)cn1, the remaining activity was 90.8% (enzyme activity, inhibitor; 10 µM).
With CN(C)C1CCN(CC#Cc2nn(C3CCCC3)c3nc(NCc4ccccc4)ncc23)C1 (stereo not drawn) the inhibition was 6% (enzyme activity, inhibitor, FRET; 10 µM).
With CCN(CC)CCNC(=O)c1c(C)[nH]c(/C=C2\C(=O)Nc3ccc(F)cc32)c1C the inhibition was 3% (enzyme activity, inhibitor; 0.3 µM).
With Cc1ccc(NC(=O)c2ccc(C)c(C(F)(F)F)c2)cc1C#Cc1nn(C2CCC(O)CC2)c2ncnc(N)c12 (stereo not drawn) the remaining signal was 91% (cell-free assay; 10 µM).
COc1cc(Cl)c(C(=O)N[C@@H](CN[C@H]2CC[C@@H](N)CC2)Cc2ccc(C#N)cc2)cc1-c1ccc(CN[C@H](C)c2ccc(C)cc2)o1 has a remaining activity of 96% (enzyme activity, inhibitor; 1 µM).
The remaining binding of O=C(Nc1cnc(Oc2ccc(F)cc2)nc1)N1CCc2ncccc2[C@@H]1c1ccc(F)cc1 is reported as 98% (cell-free assay, competition with immobilised ligand; 1 µM).
The activity vs control of Cc1cc(NC(=O)c2cccc3cc(-c4cccc5[nH]nc(N)c45)ccc23)ccc1F is reported as 98% (enzyme activity, inhibitor; 0.1 µM).
For COc1cccc2c(NCc3ccccc3)nc(-n3c(N)nc4ccccc43)nc12, the inhibition was -13.3% (target engagement in cells, inhibitor, chemoproteomics; 20 mM).
Cc1cc(NC(=O)c2cccc(S(F)(F)(F)(F)F)c2)cc(-n2ccn3nc(-c4cccnc4)cc23)c1 has a remaining binding of 80.4% (cell-free assay, competition with immobilised ligand; 1 µM).
For Cc1ccc(Nc2nccc(N(C)c3ccc4c(C)n(C)nc4c3)n2)cc1S(N)(=O)=O, the remaining activity was 96.1% (enzyme activity; 0.5 µM).
COc1cc(-c2cc(-c3ccc(N4CCNCC4)cc3)cnc2C)cc(OC)c1OC has an inhibition of 18% (enzyme activity, inhibitor; 1 µM).
CCCS(=O)(=O)Nc1ccc(F)c(C(=O)c2c[nH]c3ncc(-c4ccc(Cl)cc4)cc23)c1F gave an inhibition of less than 10% (enzyme activity, inhibitor; 1 µM).
The inhibition of COc1cc2ncnc(Nc3ccc(Oc4ccccc4)c(C)c3C)c2cc1OC is reported as -4% (enzyme activity, inhibitor; 1 µM).
CC(C)(C)c1nc2c(s1)c1nc(N)ncc1c1ccc(NS(=O)(=O)c3c(F)cccc3F)c(F)c12 has a remaining activity of 91% (enzyme activity, inhibitor, radiometric; 1 µM).
The remaining binding of CO[C@@H](C)c1c(Nc2ccc([C@@H](N(C)C(=O)C3CCS(=O)(=O)CC3)C(F)(F)F)cc2)cnc2cc(Cl)nn12 is reported as 76% (cell-free assay, competition with immobilised ligand; 1 µM).
O=C1Nc2ccc(Cl)cc2C1=Cc1cc(Cl)c(O)c(Cl)c1 gave a remaining signal of 94.1% (cell-free assay; 0.5 µM).
For COc1cc(-c2cn(C3CCc4c(F)cccc4N(CC(F)(F)F)C3=O)nn2)ccc1-n1cnc(C)c1 (stereo not drawn), the remaining binding was 100% (cell-free assay, competition with immobilised ligand; 1 µM).
Cc1ccc(C(=O)Nc2ccc(CN3CCN(C)CC3)c(C(F)(F)F)c2)cc1C#Cc1cnc2cccnn12 has a remaining activity of 85% (enzyme activity; 23.5 nM).
COc1ccc2cc(OCC3(C(=O)O)CN(C(=O)c4ccc(F)cc4)C3)ccc2c1 gave a remaining binding of 100% (cell-free assay, competition with immobilised ligand; 1 µM).
CNCc1ccc(-c2cc(-c3nc(-c4ccc(S(=O)(=O)C(C)C)cc4)cnc3N)on2)cc1 has an inhibition of 1% (enzyme activity, inhibitor; 2 µM).
